Measured values collected from several papers.
Lines come from different studies, so protocols differ.
Read-out: metabolic stability
Medium: liver microsomes

N#Cc1ccc(C[C@H](Nc2nnc(-c3ccc(F)cc3)s2)C(=O)N2CCc3ccccc32)cc1 — microsomal CLint (rat; 10 µM; pH 7.4): 35.9 µL/min/mg
COCC(=O)N1CCC[C@H](C(=O)NCc2nc(-c3ccc(C)nc3)cs2)C1 — microsomal CLint (male Sprague-Dawley rat; 0.5 µM): 6.3 µL/min/mg
N#Cc1ccc(C[C@H](Nc2nnc(-c3ccc(Br)cc3)o2)C(=O)N2CCc3ccccc32)cc1 — microsomal CLint (rat; 10 µM; pH 7.4): 25.7 µL/min/mg
Cc1[nH]c(C)c(S(=O)(=O)Nc2ccc(C(F)(F)F)c(Cl)c2Cl)c1C(=O)N1CCC(F)(F)C1 — microsomal CLint (rat): 21.8 µL/min/mg
O=C(NCc1nc(-c2ccccc2)cs1)[C@H]1CCCN(C(=O)COCC(F)F)C1 — microsomal CLint (male Sprague-Dawley rat; 0.5 µM): 85 µL/min/mg
Cc1[nH]c(C)c(S(=O)(=O)Nc2ccc(C(F)(F)F)c(Cl)c2)c1C(=O)N(C)C — microsomal CLint (rat): 122 µL/min/mg
COCC(=O)N1CCC[C@H](C(=O)NCc2nc(-c3ccc(-c4ccccc4)cc3)cs2)C1 — microsomal CLint (male Sprague-Dawley rat; 0.5 µM): 194 µL/min/mg
CONC(=O)c1cccc2c1cc(C)n2-c1nc2c(c(NCc3ccccc3)n1)CCCN2 — microsomal CLint (rat; 1 µM; pH 7.4): 413 µL/min/mg
CCOc1c([C@H](C)n2nc(C)c3c(N)ncnc32)cc(Cl)c(F)c1[C@@H]1CNC(=O)C1 — microsomal CLint (rat; 0.5 µM; pH 7.4): 2.4 µL/min/mg
N#Cc1ccc(C[C@H](Nc2c(Nc3ccc(Br)cc3)c(=O)c2=O)C(=O)N2CCc3ccccc32)cc1 — microsomal CLint (rat; 10 µM; pH 7.4): 18.1 µL/min/mg
CN1CCC[C@H](OCC(=O)N2CCC[C@H](C(=O)NCc3nc(-c4ccc(C(F)(F)F)cc4)cs3)C2)C1 — microsomal CLint (male Sprague-Dawley rat; 0.5 µM): 33 µL/min/mg
Cc1cccc(-c2nnc(N[C@@H](Cc3ccc(C#N)cc3)C(=O)N3CCc4ccccc43)o2)c1 — microsomal CLint (rat; 10 µM; pH 7.4): 38.5 µL/min/mg
COc1ccc(Cn2cc(CO[C@@H]3O[C@H]4[C@H](OC[C@H]4O)[C@H]3O)nn2)cc1 — microsomal CLint (rat): < 14.4 µL/min/mg
O=C(Nc1ccc(OC(F)(F)Cl)cc1)c1cnc(N2CC[C@@H](O)C2)c(-c2ccn[nH]2)c1 — microsomal CLint (rat; 1 µM; pH 7.4): 12.9 µL/min/mg
O=C1c2ccccc2C(=O)N1CCCN1CCN(C(c2ccc(F)cc2)c2ccc(F)cc2)CC1 — microsomal CLint (rat; 100 ng/mL): 101 µL/min/mg
COCC(=O)N1CCC[C@H](C(=O)NCc2nc(-c3ccc(OC)cc3)cs2)C1 — microsomal CLint (male Sprague-Dawley rat; 0.5 µM): 39 µL/min/mg
N#Cc1ccc(C[C@H](Nc2c(Nc3ccc(F)cc3)c(=O)c2=O)C(=O)N2CCc3ccccc32)cc1 — microsomal CLint (rat; 10 µM; pH 7.4): 34.6 µL/min/mg
